{"data": "Measurements pooled from the literature", "target": "Tyrosine-protein kinase Lck (LCK, Homo sapiens, UniProt P06239)", "note": "Compare with care: the assays were run in different laboratories."}
{"Structure (SMILES)": "COc1ncccc1-c1cnn2ccc(N3CCN(C(=O)OC(C)C)CC3)nc12", "effect on": "binding", "technique": "competition with immobilised ligand", "concentration": "1 µM", "measurement": "remaining binding", "result": "100%"}
{"Structure (SMILES)": "Cn1cncc1[C@](O)(COc1ccc(C#N)cc1-c1ccc(OC(F)(F)F)cc1)c1ccc(C#N)cc1", "effect on": "cell-free assay", "technique": "competition with immobilised ligand", "concentration": "1 µM", "measurement": "remaining binding", "result": "82%"}
{"Structure (SMILES)": "C#Cc1n[nH]c2c(-c3cn([C@@H](C)c4ccccn4)c(=O)[nH]c3=O)cc(F)cc12", "effect on": "enzyme activity", "action": "inhibitor", "concentration": "0.1 µM", "measurement": "inhibition", "result": "8.8%"}
{"Structure (SMILES)": "Cc1nn(C)cc1-c1nc2c(N3CCN(Cc4ccc(Cl)cc4)CC3)c(Cl)cnc2[nH]1", "effect on": "binding", "technique": "competition with immobilised ligand", "concentration": "1 µM", "measurement": "remaining binding", "result": "100%"}
{"Structure (SMILES)": "Clc1ccc2c(C3CCN(CCc4c[nH]c5ccccc45)CC3)c[nH]c2c1", "effect on": "enzyme activity", "action": "inhibitor", "concentration": "10 µM", "measurement": "inhibition", "result": "66%"}
{"Structure (SMILES)": "C#Cc1n[nH]c2c(-c3cn([C@@H](C)c4ccccc4)c(=O)[nH]c3=O)cc(F)cc12", "effect on": "enzyme activity", "action": "inhibitor", "concentration": "0.1 µM", "measurement": "inhibition", "result": "10.5%"}
{"Structure (SMILES)": "Nc1ncc(-c2nc(N3CCOCC3)nc(N3CCOCC3)n2)c(C(F)F)n1", "effect on": "enzyme activity", "action": "inhibitor", "concentration": "10 µM", "measurement": "remaining activity", "result": "92%"}
{"Structure (SMILES)": "CC(C)(C)c1cc(C=C(C#N)C#N)cc(Br)c1O", "effect on": "enzyme activity", "action": "inhibitor", "concentration": "0.5 µM", "measurement": "remaining activity", "result": "87.8%"}
{"Structure (SMILES)": "N#CC1(c2ccccn2)CCN(Cc2cc(C(=O)O)c(=O)n3ccccc23)CC1", "effect on": "cell-free assay", "technique": "competition with immobilised ligand", "concentration": "1 µM", "measurement": "remaining binding", "result": "97%"}
{"Structure (SMILES)": "Cn1cc(-c2cc(F)cc(N3CCn4c(cc5c4CCCC5)C3=O)c2CO)cc(Nc2ccc(N3CCN(C4COC4)CC3)cn2)c1=O", "effect on": "enzyme activity", "action": "inhibitor", "concentration": "0.1 µM", "measurement": "inhibition", "result": "-1%"}
{"Structure (SMILES)": "O=c1[nH]c2ccccc2n1C1CCN(Cc2ccc(-c3[nH]c4cc5ncnc5cc4nc3-c3ccccc3)cc2)CC1", "effect on": "enzyme activity", "action": "inhibitor", "concentration": "0.5 µM", "measurement": "remaining activity", "result": "98.2%"}
